Data set [1] concerns the target T1, BRD4 (BD1) (Homo sapiens, UniProt O60885). Put plainly: BRD4-1 AlphaScreen binding assay.
Data set [2] addresses T1, BRD4 (BD1). The data set can be described thus: BRD4-1 AlphaScreen binding assay. This is another data set of the same source.
Data set [3] deals with ERK5 (Homo sapiens, UniProt Q13164). Put plainly: ERK5 kinase activity in vitro assay. The settings on record: for IC50: read-out: Enzymatic IC50 (ERK5), in vitro assay, average of 2 replicates ± SD. It is filed as biochemical.
Chain of ERK5 (Homo sapiens, UniProt Q13164) (Q13164 whole entry): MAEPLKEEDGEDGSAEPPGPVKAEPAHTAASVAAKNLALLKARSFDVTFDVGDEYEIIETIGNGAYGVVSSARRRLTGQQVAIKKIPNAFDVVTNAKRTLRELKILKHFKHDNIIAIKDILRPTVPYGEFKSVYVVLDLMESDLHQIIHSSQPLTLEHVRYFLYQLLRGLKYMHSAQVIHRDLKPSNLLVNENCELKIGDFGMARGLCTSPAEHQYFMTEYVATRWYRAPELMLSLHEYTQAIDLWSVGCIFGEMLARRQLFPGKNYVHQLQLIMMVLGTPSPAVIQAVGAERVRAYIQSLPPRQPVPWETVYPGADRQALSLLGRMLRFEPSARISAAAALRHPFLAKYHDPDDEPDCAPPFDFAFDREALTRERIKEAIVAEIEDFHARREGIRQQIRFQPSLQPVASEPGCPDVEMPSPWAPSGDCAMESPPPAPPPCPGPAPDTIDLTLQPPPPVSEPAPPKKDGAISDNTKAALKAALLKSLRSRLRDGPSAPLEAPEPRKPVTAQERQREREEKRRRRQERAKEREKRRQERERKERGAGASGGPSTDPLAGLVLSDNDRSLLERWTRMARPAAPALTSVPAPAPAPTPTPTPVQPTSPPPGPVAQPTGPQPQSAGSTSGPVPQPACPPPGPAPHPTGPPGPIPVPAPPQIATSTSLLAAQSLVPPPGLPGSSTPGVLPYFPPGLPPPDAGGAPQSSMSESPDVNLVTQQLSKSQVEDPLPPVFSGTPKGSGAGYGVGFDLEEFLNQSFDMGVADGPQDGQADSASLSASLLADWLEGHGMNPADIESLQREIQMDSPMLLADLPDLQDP
Another data set has as its target LRRK2 (Homo sapiens, UniProt Q5S007). Put plainly: LRRK2 kinase activity in vitro assay. Type of data set: biochemical.
In the next data set the test system is panel of 32 bromodomains. Put plainly: BROMOscan bromodomain profiling. Type of data set: binding. The settings on record: 10 μM.
The subject of data set [4] is ERK5. The data set can be described thus: Cellular assay of ERK5. It is filed as cell-based, Human.
Data set [5] concerns 797 NUT-midline carcinoma cells. Put plainly: 797 NMC cell viability assay. It is filed as cell-based. The settings on record: read-out: Viability IC50 (BRD4), Cell Titer Glo, 3 days, average of 3 replicates ± SD. In outline:
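797 NUT-midline carcinoma cells were seeded at 5,000 cells/well and exposed for 3 days to a range of test compound concentrations or DMSO. Relative cell number was read with Cell Titer Glo following the kit instructions. The methods state 6 replicates; the reported IC50 is the mean of 3 replicates ± SD.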

The subject of data set [6] is ERK5. The data set can be described thus: KinomeScan kinome profiling, ERK5. Type of data set: binding. The settings on record: 1 μM, panel of 468 human kinases. In outline: (§1)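 KinomeScan ScanMAX binding panel, single test compound concentration of 1 μM. A hit was defined as an Ambit score below 10%.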
The target in data set [7] is T2, DCAMKL2 (Homo sapiens, UniProt Q8N568).
T2 sequence (Q8N568 1-766): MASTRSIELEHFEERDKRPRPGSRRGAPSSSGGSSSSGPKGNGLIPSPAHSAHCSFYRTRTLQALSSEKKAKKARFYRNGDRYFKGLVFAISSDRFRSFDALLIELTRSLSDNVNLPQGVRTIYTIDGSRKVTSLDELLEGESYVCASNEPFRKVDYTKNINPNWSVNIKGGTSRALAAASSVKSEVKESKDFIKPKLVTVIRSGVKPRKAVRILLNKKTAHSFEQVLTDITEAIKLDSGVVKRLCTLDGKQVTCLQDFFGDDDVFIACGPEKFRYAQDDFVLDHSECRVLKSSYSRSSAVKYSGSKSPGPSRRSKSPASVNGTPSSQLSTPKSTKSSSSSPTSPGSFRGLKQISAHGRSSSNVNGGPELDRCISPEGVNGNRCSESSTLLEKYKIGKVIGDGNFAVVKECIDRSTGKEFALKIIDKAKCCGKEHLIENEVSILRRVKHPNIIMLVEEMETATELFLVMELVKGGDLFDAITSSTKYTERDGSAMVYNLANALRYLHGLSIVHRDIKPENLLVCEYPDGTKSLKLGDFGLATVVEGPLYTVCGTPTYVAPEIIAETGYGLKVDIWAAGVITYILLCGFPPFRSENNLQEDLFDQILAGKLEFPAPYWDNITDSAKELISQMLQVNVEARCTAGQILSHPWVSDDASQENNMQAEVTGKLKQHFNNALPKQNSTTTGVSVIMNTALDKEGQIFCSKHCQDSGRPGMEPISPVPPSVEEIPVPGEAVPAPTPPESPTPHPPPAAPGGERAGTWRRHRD
The data set can be described thus: KinomeScan kinome profiling, DCAMKL2. The settings on record: 1 μM, panel of 468 human kinases. It is filed as binding. The essentials:
as §1

Data set [8] deals with DCAMKL2. The data set can be described thus: DCAMKL2 biochemical enzyme assay. The settings on record: in vitro biochemical enzyme assays.
A short description of data set [9]: Variable temperature 1H NMR, interconversion of conformers. Type of data set: physicochemical.
The mark [10] stands for this setting: read-out: Biochemical IC50 (BRD4, μM) a, AlphaScreen, Dana-Farber, average of 2 replicates ± SE.
The mark [11] stands for this setting: read-out: Biochemical IC50 (BRD4, μM) b, AlphaScreen, University of Oxford, average of 4 replicates ± SD.
Setting [12] is: read-out: Enzymatic IC50 (LRRK2), Adapta assay format, average of 2 replicates ± SD.
Where [13] appears, read: Homo sapiens, HeLa, read-out: Cellular EC50 (ERK5, μM).

Here are results for five compounds from article PMC6333101 (ACS chemical biology, 2018).

Where two headings read alike, the source gives them in different places. Where only a bound is given, the exact number is not on record here.

Chain of LRRK2 (Q5S007 whole entry): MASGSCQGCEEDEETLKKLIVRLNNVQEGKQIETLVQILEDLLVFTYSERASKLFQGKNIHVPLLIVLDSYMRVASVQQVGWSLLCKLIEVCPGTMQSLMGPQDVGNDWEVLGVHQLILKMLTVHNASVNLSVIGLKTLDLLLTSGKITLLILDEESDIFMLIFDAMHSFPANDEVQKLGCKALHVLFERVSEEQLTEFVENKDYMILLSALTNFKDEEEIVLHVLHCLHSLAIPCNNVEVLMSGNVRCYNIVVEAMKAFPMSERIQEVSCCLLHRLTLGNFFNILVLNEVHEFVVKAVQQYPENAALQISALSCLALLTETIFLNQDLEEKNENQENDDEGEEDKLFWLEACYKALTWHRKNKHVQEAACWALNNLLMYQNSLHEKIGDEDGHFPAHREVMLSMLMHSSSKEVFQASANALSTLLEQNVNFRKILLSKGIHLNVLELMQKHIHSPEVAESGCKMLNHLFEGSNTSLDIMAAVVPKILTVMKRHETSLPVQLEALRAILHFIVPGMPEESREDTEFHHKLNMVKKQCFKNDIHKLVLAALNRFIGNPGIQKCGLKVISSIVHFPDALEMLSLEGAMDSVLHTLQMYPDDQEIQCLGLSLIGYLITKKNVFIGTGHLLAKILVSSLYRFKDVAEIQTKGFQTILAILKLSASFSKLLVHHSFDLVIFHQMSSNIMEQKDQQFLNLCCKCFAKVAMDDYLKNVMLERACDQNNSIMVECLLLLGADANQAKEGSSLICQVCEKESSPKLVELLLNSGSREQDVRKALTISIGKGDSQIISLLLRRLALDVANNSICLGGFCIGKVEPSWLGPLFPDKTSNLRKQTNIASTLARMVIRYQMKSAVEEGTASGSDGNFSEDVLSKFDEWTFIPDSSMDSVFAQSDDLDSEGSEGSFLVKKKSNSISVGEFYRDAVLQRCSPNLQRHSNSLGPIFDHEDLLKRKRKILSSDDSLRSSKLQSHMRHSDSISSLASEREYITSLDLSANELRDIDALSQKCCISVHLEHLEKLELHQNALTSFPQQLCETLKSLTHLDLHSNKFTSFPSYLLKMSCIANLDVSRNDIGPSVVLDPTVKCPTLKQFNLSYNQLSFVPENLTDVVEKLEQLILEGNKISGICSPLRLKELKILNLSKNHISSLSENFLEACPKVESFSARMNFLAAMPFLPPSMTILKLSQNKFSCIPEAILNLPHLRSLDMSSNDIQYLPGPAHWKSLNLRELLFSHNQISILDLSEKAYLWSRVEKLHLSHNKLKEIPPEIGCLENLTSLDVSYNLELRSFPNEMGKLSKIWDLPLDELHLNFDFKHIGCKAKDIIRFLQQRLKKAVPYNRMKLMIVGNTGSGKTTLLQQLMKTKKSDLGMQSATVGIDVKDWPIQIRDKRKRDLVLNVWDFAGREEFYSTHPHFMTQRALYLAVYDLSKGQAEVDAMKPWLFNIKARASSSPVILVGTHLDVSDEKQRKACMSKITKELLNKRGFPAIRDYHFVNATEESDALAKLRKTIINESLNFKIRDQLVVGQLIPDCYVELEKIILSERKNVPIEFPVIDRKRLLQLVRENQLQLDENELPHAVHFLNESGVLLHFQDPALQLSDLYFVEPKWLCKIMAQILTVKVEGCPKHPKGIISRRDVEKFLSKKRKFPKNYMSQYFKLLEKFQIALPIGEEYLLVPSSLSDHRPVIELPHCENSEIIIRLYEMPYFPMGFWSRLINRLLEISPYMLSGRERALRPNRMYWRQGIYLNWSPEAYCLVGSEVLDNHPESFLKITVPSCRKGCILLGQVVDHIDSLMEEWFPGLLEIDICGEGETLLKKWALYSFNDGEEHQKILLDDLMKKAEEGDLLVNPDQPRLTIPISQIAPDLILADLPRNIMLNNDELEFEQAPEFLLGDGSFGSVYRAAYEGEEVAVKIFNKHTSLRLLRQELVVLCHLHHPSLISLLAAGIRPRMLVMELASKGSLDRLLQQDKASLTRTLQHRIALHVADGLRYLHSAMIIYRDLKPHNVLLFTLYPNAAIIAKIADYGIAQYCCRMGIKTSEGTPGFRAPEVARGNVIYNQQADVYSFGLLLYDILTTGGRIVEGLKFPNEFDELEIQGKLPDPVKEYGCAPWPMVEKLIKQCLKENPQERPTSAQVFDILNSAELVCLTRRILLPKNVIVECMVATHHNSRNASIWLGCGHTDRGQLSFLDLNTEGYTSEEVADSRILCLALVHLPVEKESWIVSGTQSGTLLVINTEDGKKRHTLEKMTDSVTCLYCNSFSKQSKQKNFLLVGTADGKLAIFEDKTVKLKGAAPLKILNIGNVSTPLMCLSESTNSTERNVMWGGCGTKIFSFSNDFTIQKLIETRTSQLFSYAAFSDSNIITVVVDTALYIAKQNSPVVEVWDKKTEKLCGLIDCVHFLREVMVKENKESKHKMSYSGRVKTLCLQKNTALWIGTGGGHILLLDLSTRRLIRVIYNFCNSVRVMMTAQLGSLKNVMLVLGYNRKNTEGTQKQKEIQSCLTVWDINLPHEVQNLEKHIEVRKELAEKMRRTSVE

With `CC(C)Oc1cc(C(=O)N2CCC(N3CCN(C)CC3)CC2)ccc1Nc1ccc2c(n1)N(C1CCCC1)c1ccccc1C(=O)N2C` [JWG-115], at BRD4 (BD1) [1] (pyridine vs pyrimidine core), the “decrease of activity against BRD4 compared to the pyrimidine analogs XMD11–50 and JWG-047” value is listed as 4–8 fold. The IC50 is 1 µM on BRD4 (BD1) [1] (read-out: BRD4 IC50, value as stated in text); 1.08 ± 0.05 µM on BRD4 (BD1) [1] (setting [10]); 1.1 ± 0.05 µM on BRD4 (BD1) [2] (setting [11]); over 10000 nM on ERK5 [3]; over 3300 nM at LRRK2 (setting [12]). Besides, in the data set with panel of 32 bromodomains, the “BROMOscan binding among BET family” value is “strong binding”. The “BROMOscan binding outside BET family” value with panel of 32 bromodomains was “no binding”.
For the compound `COc1cc(C(=O)N2CCC(N3CCN(C)CC3)CC2)ccc1Nc1ncc2c(n1)N(C)c1ccccc1C(=O)N2C` [XMD11–50 (LRRK2-IN-1)], on LRRK2, the IC50 came to 3.4 ± 1.7 nM. Also, in the data set on ERK5 [4] (setting [13]), the EC50 was […].
Turning to `CCOc1cc(C(=O)N2CCC(N3CCN(C)CC3)CC2)ccc1Nc1ncc2c(n1)N(C1CCCC1)c1ccccc1C(=O)N2C` [XMD17–109 (ERK5-IN-1), reference compound], the half-maximal inhibitory concentration (IC50) at BRD4 (BD1) [1] turned out to be 0.217 ± 0.008 µM; on BRD4 (BD1) [2], 0.68 ± 0.03 µM. Also, the EC50 in the data set with ERK5 [4] (setting [13]) turned out to be […].
`CCOc1cc(C(=O)N2CCC(N3CCN(C)CC3)CC2)ccc1Nc1ncc2c(n1)N(S(C)(=O)=O)c1ccccc1C(=O)N2C` [AX15836, reference compound] registered an IC50 on LRRK2 of 942 ± 569 nM.
For `CCC(C)N1c2ccccc2C(=O)N(C)c2cnc(Nc3ccc(C(=O)N4CCC(N5CCN(C)CC5)CC4)cc3OC)nc21` (stereo not drawn) [JWG-071], the IC50 on BRD4 (BD1) [1] (setting [10]) was 5.42 ± 0.18 µM; at BRD4 (BD1) [2] (setting [11]) it was 6.31 ± 1.93 µM; at ERK5 [3] it was 88 ± 5 nM; at LRRK2 (setting [12]) it was 109 ± 14 nM; in data set [5] it was over 10000 nM. Also, the “improved ERK5 activity compared to XMD17–109 (ERK5-IN-1)” value at ERK5 [3] is on record as 2 fold. Moreover, on LRRK2 (in vitro biochemical enzyme assays), the “selectivity for ERK5 relative to LRRK2” value is 1.2 folds. For the same compound, the EC50 in the data set on ERK5 [4] (read-out: Cellular EC50 (ERK5), EGF-stimulated autophosphorylation of ERK5 in Hela cells, average of 2 replicates ± SD) came to 0.02 ± 0.003 µM. The “Ambit score (ERK5)” value with ERK5 [6] is on record as “less than 10%”. In addition, the “Ambit score (DCAMKL2)” value at DCAMKL2 [7] is recorded as “less than 10%”. For the same compound, the “selectivity for ERK5 relative to DCAMKL2” value in the data set with DCAMKL2 [8] was found to be 2.5 folds. For the same compound, the “Calc ΔErac” value in [9] (calculated energy barrier of interconversion) is on record as 15.9 kcal/mol. Further, in [9] (variable temperature 1H NMR in DMSO-d6), the “Tco (coalescence temperature)” value came to 60 °C.
